Laboratory results: ChEMBL document CHEMBL3112398, “Qualification of LSP1-2111 as a Brain Penetrant Group III Metabotropic Glutamate Receptor Orthosteric Agonist” (ACS Med Chem Lett, 2014)
Each block holds one molecule with its values, some of them ahead of it.

How the values were obtained:
Homo sapiens [1] = organism: Homo sapiens; assay: Selectivity for mGlu4 receptor (unknown origin) over mGlu8 receptor (unknown origin)
Homo sapiens [2] = organism: Homo sapiens; assay: Selectivity for mGlu4 receptor (unknown origin) over mGlu6 receptor (unknown origin)
Homo sapiens [3] = organism: Homo sapiens; assay: Selectivity for mGlu4 receptor (unknown origin) over mGlu7 receptor (unknown origin)
[4] = Drug uptake in Sprague-Dawley rat CSF at 10 mg/kg, sc after 6 hrs by quantitative microdialysis method; type: ADME, organism-based, Cerebrospinal fluid; parameters: dose 10 mg/kg, route subcutaneous; settings: read-out: Drug uptake
Summary of the method: (§1)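 Rats dosed SC at 10 mg/kg with drug in saline at pH 7.4; plasma, CSF and brain homogenate sampled over a 6 h time course (0.5–6 h), N = 4. Brain not perfused before homogenization. AUC0-6 computed from the concentration–time profiles.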

[5] = Half life in Sprague-Dawley rat plasma at 10 mg/kg, sc by quantitative microdialysis method; type: ADME, organism-based; parameters: dose 10 mg/kg, route subcutaneous; summary of the method: as §1
[6] = Passive apparent permeability of the compound by PAMPA; type: ADME
[7] = AUC (0 to 6 hrs) in Sprague-Dawley rat CSF at 10 mg/kg, sc by quantitative microdialysis method; type: ADME, organism-based; parameters: time < 6 hr, dose 10 mg/kg, route subcutaneous; summary of the method: as §1
Brain [8] = assay: Drug uptake in Sprague-Dawley rat brain at 10 mg/kg, sc after 6 hrs by quantitative microdialysis method; type: ADME, organism-based; parameters: dose 10 mg/kg, route subcutaneous; settings: in vivo; summary of the method: as §1
Liver microsome [9] = assay: Intrinsic clearance in human liver microsomes; type: ADME
MDR1 [10] = assay: Apparent permeability from apical to basolateral side in MDCK cells expressing MDR1; type: ADME, cell-based, Canis lupus familiaris; settings: dog
Summary of the method: (§2)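 Bidirectional transport across MDCK/MDR1 monolayers, apparent permeability measured A→B and B→A. The B→A/A→B ratio is used as an indicator of P-gp substrate behaviour.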

[11] = Thermodynamic solubility of the compound at pH 7.4; type: physicochemical; settings: buffer, read-out: Therm_solubility
HepG2 = assay: Cytotoxicity against human HepG2 cells by luminescence assay; type: cell-based
[12] = Ratio of AUC (0 to 6 hrs) from brain to plasma in Sprague-Dawley rat at 10 mg/kg, sc by quantitative microdialysis method; type: ADME, organism-based; parameters: dose 10 mg/kg, route subcutaneous; settings: in vivo
hERG (KCNH2) = hERG (KCNH2) (Homo sapiens, UniProt Q12809); assay: Inhibition of human ERG channel at 30 uM by ionworks assay
Chain of hERG (KCNH2) (Q12809 whole entry): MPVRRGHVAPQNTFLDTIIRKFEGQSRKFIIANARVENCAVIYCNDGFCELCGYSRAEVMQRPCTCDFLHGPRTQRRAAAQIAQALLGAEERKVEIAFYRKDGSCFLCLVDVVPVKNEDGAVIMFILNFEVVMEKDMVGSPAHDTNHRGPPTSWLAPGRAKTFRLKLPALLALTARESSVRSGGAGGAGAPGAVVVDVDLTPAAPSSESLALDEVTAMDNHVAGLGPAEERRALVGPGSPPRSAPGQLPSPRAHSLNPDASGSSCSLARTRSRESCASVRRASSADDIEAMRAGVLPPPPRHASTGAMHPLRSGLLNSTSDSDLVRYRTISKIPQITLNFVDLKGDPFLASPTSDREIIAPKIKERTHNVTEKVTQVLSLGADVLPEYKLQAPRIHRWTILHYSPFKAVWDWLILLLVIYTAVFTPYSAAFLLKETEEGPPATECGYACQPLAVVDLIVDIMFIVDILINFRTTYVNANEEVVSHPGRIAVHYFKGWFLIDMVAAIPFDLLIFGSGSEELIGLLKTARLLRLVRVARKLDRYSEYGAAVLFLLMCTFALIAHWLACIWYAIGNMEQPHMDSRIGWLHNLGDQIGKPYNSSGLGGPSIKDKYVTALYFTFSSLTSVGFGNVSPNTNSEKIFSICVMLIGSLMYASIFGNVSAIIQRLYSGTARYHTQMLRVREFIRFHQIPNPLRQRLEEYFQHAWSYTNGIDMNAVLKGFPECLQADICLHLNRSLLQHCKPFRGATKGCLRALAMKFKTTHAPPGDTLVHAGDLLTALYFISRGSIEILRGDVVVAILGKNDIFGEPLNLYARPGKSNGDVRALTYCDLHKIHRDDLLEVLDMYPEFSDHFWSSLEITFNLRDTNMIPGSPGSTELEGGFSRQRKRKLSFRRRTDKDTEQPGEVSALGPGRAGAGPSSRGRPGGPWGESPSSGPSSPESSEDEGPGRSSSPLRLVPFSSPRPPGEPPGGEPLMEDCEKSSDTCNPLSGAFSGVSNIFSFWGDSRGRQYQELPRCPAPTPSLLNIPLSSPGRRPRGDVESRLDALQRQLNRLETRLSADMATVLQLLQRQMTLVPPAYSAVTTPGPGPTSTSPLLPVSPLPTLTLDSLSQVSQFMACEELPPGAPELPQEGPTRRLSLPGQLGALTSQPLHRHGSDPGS

Brain [13] = assay: Drug uptake in Sprague-Dawley rat brain at 10 mg/kg, sc after 4 hrs by quantitative microdialysis method; type: ADME, organism-based; parameters: dose 10 mg/kg, route subcutaneous; settings: in vivo; summary of the method: as §1
[14] = Tmax in Sprague-Dawley rat at 10 mg/kg, po; type: ADME, organism-based; parameters: dose 10 mg/kg, route oral; settings: in vivo
Summary of the method: (§3)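 SD rats given IV (1 mg/kg) or oral (10 mg/kg) doses as a solution in saline buffered to pH 7.4, dose volume 5 mL/kg, N = 2. Plasma concentration–time profiles analysed by noncompartmental analysis; reported values are means.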

[15] = Fraction unbound in rat plasma; type: ADME, cell-free
[16] = target: Metabotropic glutamate receptor 4 (Homo sapiens, UniProt Q14833); assay: Displacement of [3H]-L-AP4 from human mGlu4 receptor
Chain of Metabotropic glutamate receptor 4 (Q14833 whole entry): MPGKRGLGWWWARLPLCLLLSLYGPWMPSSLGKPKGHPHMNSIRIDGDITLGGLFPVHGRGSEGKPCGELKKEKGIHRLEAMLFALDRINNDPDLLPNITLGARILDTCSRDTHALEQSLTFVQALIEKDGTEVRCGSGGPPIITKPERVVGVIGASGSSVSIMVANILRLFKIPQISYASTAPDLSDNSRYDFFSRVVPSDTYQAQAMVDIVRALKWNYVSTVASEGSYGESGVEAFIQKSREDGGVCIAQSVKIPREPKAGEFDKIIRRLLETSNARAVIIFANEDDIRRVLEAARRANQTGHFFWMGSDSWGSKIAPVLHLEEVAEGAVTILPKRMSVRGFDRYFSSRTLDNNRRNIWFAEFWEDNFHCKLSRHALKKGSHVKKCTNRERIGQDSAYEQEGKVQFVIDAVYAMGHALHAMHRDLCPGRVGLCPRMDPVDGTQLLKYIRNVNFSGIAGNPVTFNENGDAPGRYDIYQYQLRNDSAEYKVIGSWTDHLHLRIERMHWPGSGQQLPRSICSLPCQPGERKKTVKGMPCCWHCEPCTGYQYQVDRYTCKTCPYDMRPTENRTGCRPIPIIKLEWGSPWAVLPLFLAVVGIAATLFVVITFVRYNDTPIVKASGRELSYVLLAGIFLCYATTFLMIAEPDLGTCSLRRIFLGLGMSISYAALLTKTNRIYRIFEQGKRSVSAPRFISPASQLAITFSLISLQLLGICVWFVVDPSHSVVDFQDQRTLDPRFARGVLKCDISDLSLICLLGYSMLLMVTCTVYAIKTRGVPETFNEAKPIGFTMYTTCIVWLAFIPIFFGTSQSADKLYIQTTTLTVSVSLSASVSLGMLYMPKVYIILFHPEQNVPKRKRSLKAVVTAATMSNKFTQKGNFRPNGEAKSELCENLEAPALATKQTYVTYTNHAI

Liver microsome [17] = assay: Intrinsic clearance in rat liver microsomes; type: ADME
[18] = Ratio of AUC (0 to 6 hrs) from CSF to plasma in Sprague-Dawley rat at 10 mg/kg, sc by quantitative microdialysis method; type: ADME, organism-based; parameters: dose 10 mg/kg, route subcutaneous
Summary of the method: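 Rats given 10 mg/kg SC, formulated in saline at pH 7.4 (N = 4). Plasma, CSF and brain were sampled over a 6 h time course starting at 0.5 h. Brain was homogenized without perfusion, so capillary blood was retained. Ratios were calculated from AUC0-6 of CSF or brain homogenate versus plasma.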

[19] = AUC (infinity) in Sprague-Dawley rat at 1 mg/kg, iv; type: ADME, organism-based; parameters: time infinity, dose 1 mg/kg, route intravenous; settings: plasma
Summary of the method: (§4)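 Plasma concentrations were followed over time. Pharmacokinetic parameters were derived by noncompartmental analysis and reported as means of N = 2 animals.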

[20] = Plasma concentration in Sprague-Dawley rat at 10 mg/kg, sc after 60 mins by quantitative microdialysis method; type: ADME, organism-based; parameters: dose 10 mg/kg, route subcutaneous
Summary of the method: (§5)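 Rat in vivo microdialysis with a MetaQuant probe at a low flow rate of 0.1 μL/min after SC doses of 10 or 30 mg/kg. Brain ECF dialysate and plasma concentrations followed over time. ECF values corrected for 96% in vivo probe recovery.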

[21] = Fraction unbound in mouse plasma; type: ADME, cell-free
[22] = Kinetic aqueous solubility of the compound; type: physicochemical; settings: buffer; read-out: Kinetic_solubility
Summary of the method: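 Kinetic aqueous solubility determined in an assay developed and optimized for lipophilic compounds; detection limit 800 μM.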

[23] = AUC (0 to 6 hrs) in Sprague-Dawley rat plasma at 10 mg/kg, sc by quantitative microdialysis method; type: ADME, organism-based; parameters: time < 6 hr, dose 10 mg/kg, route subcutaneous; summary of the method: as §1
Brain [24] = assay: Drug uptake in Sprague-Dawley rat brain at 10 mg/kg, sc after 30 mins by quantitative microdialysis method; type: ADME, organism-based; parameters: dose 10 mg/kg, route subcutaneous; settings: in vivo, 0.5 h; summary of the method: as §1
[25] = Fraction unbound in human plasma; type: ADME, cell-free
[26] = Volume of distribution at steady state in Sprague-Dawley rat at 1 mg/kg, iv; type: ADME, organism-based; parameters: dose 1 mg/kg, route intravenous; settings: in vivo, read-out: Vdss; summary of the method: as §3
MDR1 [27] = assay: Apparent permeability from basolateral to apical side in MDCK cells expressing MDR1; type: ADME, cell-based, Canis lupus familiaris; settings: dog; summary of the method: as §2
Plasma [28] = assay: Maximum unbound concentration in Sprague-Dawley rat plasma at 10 mg/kg, sc after 0.5 hrs by quantitative microdialysis method; settings: in vivo
[29] = Plasma clearance in Sprague-Dawley rat at 1 mg/kg, iv; type: ADME, organism-based; parameters: dose 1 mg/kg, route intravenous; summary of the method: as §3
[30] = Plasma concentration in Sprague-Dawley rat at 30 mg/kg, sc after 60 mins by quantitative microdialysis method; type: ADME, organism-based; parameters: dose 30 mg/kg, route subcutaneous; summary of the method: as §5
[31] = Half life in Sprague-Dawley rat at 1 mg/kg, iv; type: ADME, organism-based; parameters: dose 1 mg/kg, route intravenous; settings: in vivo; summary of the method: as §3
[32] = Drug uptake in Sprague-Dawley rat ECF at 30 mg/kg, sc after 60 mins by quantitative microdialysis method; type: ADME, organism-based; parameters: dose 30 mg/kg, route subcutaneous; settings: read-out: Drug uptake; summary of the method: as §5
Brain [33] = assay: AUC (0 to 6 hrs) in Sprague-Dawley rat brain at 10 mg/kg, sc by quantitative microdialysis method; type: ADME, organism-based; parameters: time < 6 hr, dose 10 mg/kg, route subcutaneous; settings: in vivo; summary of the method: as §1
[34] = Cmax in Sprague-Dawley rat at 10 mg/kg, po; type: ADME, organism-based; parameters: dose 10 mg/kg, route oral; settings: in vivo; summary of the method: as §3
Plasma [35] = assay: Plasma concentration in Sprague-Dawley rat at 10 mg/kg, sc after 0.5 to 6 hrs by quantitative microdialysis method; type: ADME, organism-based; parameters: dose 10 mg/kg, route subcutaneous; settings: in vivo; summary of the method: as §1
[36] = Oral bioavailability in Sprague-Dawley rat at 10 mg/kg; type: ADME, organism-based; settings: in vivo; summary of the method: as §3
[37] = Fraction unbound in rat brain homogenates; type: ADME, tissue-based; settings: brain homogenate
[38] = Fraction unbound in mouse brain homogenates; type: ADME, tissue-based; settings: brain homogenate
[39] = Drug uptake in rat Sprague-Dawley ECF at 10 mg/kg, sc after 60 mins by quantitative microdialysis method; type: ADME, organism-based; parameters: dose 10 mg/kg, route subcutaneous; settings: read-out: Drug uptake; summary of the method: as §5
[40] = AUC (infinity) in Sprague-Dawley rat at 10 mg/kg, po; type: ADME, organism-based; parameters: time infinity, dose 10 mg/kg, route oral; settings: plasma; summary of the method: as §4
[41] = Lipophilicity, log D of the compound at pH 7.4; type: physicochemical; settings: buffer

Selectivity ratio (Homo sapiens [1]): 300
Selectivity ratio (Homo sapiens [2]): 40
Selectivity ratio (Homo sapiens [3]): 100
Structure (SMILES): N[C@@H](CCP(=O)(O)C(O)c1ccc(OCC(=O)O)cc1)C(=O)O (stereo partly specified)

concentration at 6 h [4]: 0.7 µM
half-life [5]: 20 min
Papp [6]: < 0.1 ×10⁻⁶ cm/s
AUC(0-t) at 6 h [7]: 3500 ng·h/mL
Drug uptake (Brain [8]): 0.4 µM
CLH (Liver microsome [9]): 0.1 L/min
Papp A→B (MDR1 [10]): 0.2 ×10⁻⁶ cm/s
solubility thermodynamic [11]: > 1800 µg/mL
Selectivity ratio (Homo sapiens [1]): 30
Ratio AUC [12]: 2.4%
Drug uptake (Brain [13]): 0.08 µM
Tmax [14]: 84 min
fraction unbound [15]: > 0.99
IC50 [16]: 8.6 µM
CLH (Liver microsome [17]): 3.1 mL/min
Ratio AUC [18]: 12%
AUC(0-inf) [19]: 2800 ng·h/mL
concentration at 1 h [20]: 31 µM
fraction unbound [21]: > 0.99
solubility kinetic [22]: > 800 µM
AUC(0-t) at 6 h [23]: 30000 ng·h/mL
Drug uptake (Brain [24]): 1 µM
fraction unbound [25]: 0.73
Vd [26]: 0.1 L/kg
Selectivity ratio (Homo sapiens [2]): 1
Papp B→A (MDR1 [27]): 0.5 ×10⁻⁶ cm/s
Cp(f) (Plasma [28]): 55.2 µM
Selectivity ratio (Homo sapiens [3]): 25
clearance [29]: 6.2 mL/min/kg
concentration at 1 h [30]: 114 µM
half-life [31]: 18 min
concentration at 1 h [32]: 9.8 µM
AUC (Brain [33]): 0.7 µg·h/g
Cmax [34]: 92 ng/mL
Cp (Plasma [35]): 150 ng/mL
bioavailability [36]: 0.8%
fraction unbound [37]: > 0.99
fraction unbound [38]: > 0.99
concentration at 1 h [39]: 1.8 µM
AUC(0-inf) [40]: 200 ng·h/mL
logD [41]: -0.7
Structure (SMILES): COc1cc(C(O)P(=O)(O)CC[C@H](N)C(=O)O)cc([N+](=O)[O-])c1O (mixture of isomers)
Activity (HepG2): Non-toxic
inhibition at 30 µM (hERG (KCNH2)): 14%
